One data set addresses T1, h-15-LOX-1 (Homo sapiens, UniProt P16050).
T1 sequence (P16050 1-662): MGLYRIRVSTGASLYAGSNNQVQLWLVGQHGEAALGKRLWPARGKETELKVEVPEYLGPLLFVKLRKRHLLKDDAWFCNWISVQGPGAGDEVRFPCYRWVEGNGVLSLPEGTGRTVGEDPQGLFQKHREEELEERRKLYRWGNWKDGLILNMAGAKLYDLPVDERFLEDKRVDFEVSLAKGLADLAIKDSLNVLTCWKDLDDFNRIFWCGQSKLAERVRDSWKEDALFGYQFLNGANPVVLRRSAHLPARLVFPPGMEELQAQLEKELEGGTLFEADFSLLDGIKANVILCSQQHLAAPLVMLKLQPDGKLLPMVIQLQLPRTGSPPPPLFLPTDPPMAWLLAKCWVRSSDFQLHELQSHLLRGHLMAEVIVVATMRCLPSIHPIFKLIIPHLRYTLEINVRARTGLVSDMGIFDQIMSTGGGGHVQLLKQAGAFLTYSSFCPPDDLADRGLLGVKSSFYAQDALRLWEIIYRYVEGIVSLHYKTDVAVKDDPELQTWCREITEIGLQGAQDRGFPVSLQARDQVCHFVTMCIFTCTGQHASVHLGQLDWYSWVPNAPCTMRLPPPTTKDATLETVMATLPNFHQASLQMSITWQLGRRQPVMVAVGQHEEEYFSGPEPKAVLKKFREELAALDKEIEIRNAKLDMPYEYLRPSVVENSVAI
The data set is described as follows: Human 15-LOX-1 screening UV assay. The conditions noted are these: for h-15-LOX-1 inhibition (result in words): SAR comparison, Figure 3, up to 50 μM. The class given is biochemical.

Data set [1] concerns precision-cut lung slices (PCLS). Particulars: LDH release, 1-500 nM with 10 μM linoleic acid for 20 h.
For data set [2], the system named is interleukin expression in precision-cut lung slices (PCLS). The data set is described as follows: Gene expression by RT-qPCR in LPS/IFNγ-stimulated precision-cut lung slices. In kind it is cell-based, mouse. The conditions noted are these: 20 h with 10 μM linoleic acid, LPS/IFNγ last 4 h. Background: In qPCR the cycle at which signal appears reflects the starting amount.

The subject of data set [3] is interleukin expression in RAW 264.7 cells. In words: Gene expression by RT-qPCR in LPS/IFNγ-stimulated RAW 264.7 cells. In kind it is cell-based, murine. The conditions noted are these: RAW 264.7, 20 h with 10 μM linoleic acid, LPS/IFNγ last 4 h. A digest of the protocol:
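Murine macrophages (passage 7–16) in DMEM-GlutaMAX with 10% heat-inactivated FBS, extra 2 mM GlutaMAX and penicillin/streptomycin at 37 °C, 5% CO2, seeded at 20,000 cells/cm2 one day before. Test compound 1–500 nM (final) with 10 μM linoleic acid for 20 h; 10 ng/ml LPS and IFNγ for the last 4 h. Cells were DPBS-washed and total RNA isolated for RT-qPCR. Results are fold change versus the LPS/IFNγ/linoleic acid control.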

The test system of a further data set is interleukin-12 (IL-12). The conditions noted are these: after stimulation with LPS; cited from earlier work.

By inhibition is commonly meant the share of the control response that was lost under treatment.

On to `CCOC(=O)c1c(C=O)c2ccc(Cl)cc2n1C` [Compound 3, Ethyl 6-chloro-3-formyl-1-methyl-1H-indole-2-carboxylate], for which the inhibition at 50 µM on h-15-LOX-1 (read-out: inhibition of the enzyme activity at 50 μM) is less than 50%.

Regarding `O=Cc1c(Cl)[nH]c2cc(Cl)ccc12` [Compound 4], the “h-15-LOX-1 inhibition (result in words)” value at h-15-LOX-1 was “inactive”.

`O=Cc1c[nH]c2cc(Cl)ccc12` [Compound 5]: the “h-15-LOX-1 inhibition (result in words)” value on h-15-LOX-1 is “inactive”.

As to `O=Cc1c(C(=O)O)[nH]c2cc(Cl)ccc12` [Compound 7, 6-chloro-3-formyl-1H-indole-2-carboxylic acid], the “h-15-LOX-1 inhibition (result in words)” value on h-15-LOX-1 is “inactive”.

As for `CC(C)(C)OC(=O)c1cc2ccc(Cl)cc2[nH]1` [Compound 8, tert-butyl 6-chloro-1H-indole-2-carboxylate], the “h-15-LOX-1 inhibition (result in words)” value on h-15-LOX-1 was “inactive”.

Take `CCOC(=O)c1[nH]c2cc(Cl)ccc2c1C(=O)C[C@@H](C)CCCC(C)C` [Compound 14d, (S)-ethyl 6-chloro-3-(3,7-dimethyloctanoyl)-1H-indole-2-carboxylate]: in data set [1], the “concentration not affecting PCLS viability” value is given as not above 500 nM. Besides, in data set [2], the IL-1β gene expression entry is recorded as “small but significant downregulation”, the IL-6 gene expression result was “small but significant downregulation”, the IL-10 gene expression entry was “upregulated” and the IL-12 gene expression result was “remained unchanged”. In data set [3], the IL-1β gene expression result is on record as “did not change”, the IL-6 gene expression result is “did not change” and the IL-12 gene expression entry is recorded as “did not change”.

Take `c1ccc2c(c1)SCc1c-2[nH]c2ccccc12` [PD-146176]: the “effect on interleukin-12 (IL-12)” value in the data set on interleukin-12 (IL-12) was “downregulation of interleukin-12 (IL-12)”.

These data come from publication PMC4872822 (Journal of medicinal chemistry, 2015).
